This is an account of results in PMC9071802 (RSC Advances, 2019).

Each structure is given as a SMILES string.

This assay relates to P. aeruginosa MH602 lasB reporter strain (PlasB: gfp(ASV)). Briefly: Quorum sensing inhibition assay, GFP fluorescence of lasB reporter strain. The assay is classed as cell-based, Pseudomonas aeruginosa. The following applies: Pseudomonas aeruginosa, ± standard deviation, NA: no activity; for inhibition at 62.5 µM: read-out: Percentage inhibition of GFP fluorescence, 62.5 μM; for inhibition at 125 µM: read-out: Percentage inhibition of GFP fluorescence, 125 μM; for inhibition at 250 µM: read-out: Percentage inhibition of GFP fluorescence, 250 μM. A digest of the protocol: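 The reporter is a chromosomal lasB promoter–gfp(ASV) fusion responsive to 3-oxododecanoyl-HSL. Cultures were grown overnight in LB10, then diluted 1:100 in ABT with 0.25% tryptone and 0.13% yeast extract plus ampicillin 100 µg mL⁻¹ and gentamicin 20 µg mL⁻¹. Test compound in DMSO was tested at 62.5, 125 or 250 µM, with 1% DMSO controls. Cultures were incubated at 37 °C and shaken briefly before each read. Fluorescence (ex 485/em 535 nm) and OD600 were read every 30 min for 20 h, in triplicate per experiment.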

In general, inhibition refers to the change of the read-out against control, counted positive when it falls. Take `CCCc1cn(CC(=O)Nc2nc3ccccc3[nH]2)nn1` [6a, N-(1H-Benzo[d]imidazol-2-yl)-2-(4-propyl-1H-1,2,3-triazol-1-yl)acetamide]: the inhibition at 62.5 µM is 25.1 ± 0.37%, the inhibition at 125 µM was 35.3 ± 20.4% and the inhibition at 250 µM came out at 50.5 ± 11.8%.

Turning to `CCCCCc1cn(CC(=O)Nc2nc3ccccc3[nH]2)nn1` [6b, N-(1H-Benzo[d]imidazol-2-yl)-2-(4-pentyl-1H-1,2,3-triazol-1-yl)acetamide], the inhibition at 62.5 µM was determined as 27.4 ± 2.36%, the inhibition at 125 µM stood at 38.8 ± 11.5% and the inhibition at 250 µM was found to be 43.5 ± 6.23%.

With `CCCCCCCc1cn(CC(=O)Nc2nc3ccccc3[nH]2)nn1` [6c, N-(1H-Benzo[d]imidazol-2-yl)-2-(4-heptyl-1H-1,2,3-triazol-1-yl)acetamide], the inhibition at 62.5 µM was 25.7 ± 7.62%, the inhibition at 125 µM is 34.7 ± 11.6% and the inhibition at 250 µM is 42.8 ± 14.6%.

In the case of `CCCCCCCCCc1cn(CC(=O)Nc2nc3ccccc3[nH]2)nn1` [6d, N-(1H-Benzo[d]imidazol-2-yl)-2-(4-nonyl-1H-1,2,3-triazol-1-yl)acetamide], the inhibition at 62.5 µM turned out to be 30.6 ± 7.62%, the inhibition at 125 µM is 41.9 ± 4.5% and the inhibition at 250 µM is 48.5 ± 12.7%.

Take `O=C(Cn1cc(Cn2cc(Cl)ccc2=O)nn1)Nc1nc2ccccc2[nH]1` [6f, N-(1H-Benzo[d]imidazol-2-yl)-2-(4-((5-chloro-2-oxopyridin-1(2H)-yl)methyl)-1H-1,2,3-triazol-1-yl)acetamide]: the inhibition at 62.5 µM amounted to 36.1 ± 10.7%, the inhibition at 125 µM came out at 52.7 ± 11.9% and the inhibition at 250 µM turned out to be 58.8 ± 5.09%.

`O=C(Cn1cc(-c2ccccc2)nn1)Nc1nc2ccccc2[nH]1` [6g, N-(1H-Benzo[d]imidazol-2-yl)-2-(4-phenyl-1H-1,2,3-triazol-1-yl)acetamide]: the inhibition at 62.5 µM turned out to be 15.1 ± 5.83%, the inhibition at 125 µM was 17.4 ± 22% and the inhibition at 250 µM is 46 ± 10.2%.

Regarding `O=C(Cn1cc(-c2ccc(F)cc2)nn1)Nc1nc2ccccc2[nH]1` [6h, N-(1H-Benzo[d]imidazol-2-yl)-2-(4-(4-fluorophenyl)-1H-1,2,3-triazol-1-yl)acetamide], the inhibition at 62.5 µM was 49 ± 12.3%, the inhibition at 125 µM was found to be 54.9 ± 2.42% and the inhibition at 250 µM amounted to 56.1 ± 1.77%.

Take `O=C(Cn1cc(-c2ccc(Cl)cc2)nn1)Nc1nc2ccccc2[nH]1` [6i, N-(1H-Benzo[d]imidazol-2-yl)-2-(4-(4-chlorophenyl)-1H-1,2,3-triazol-1-yl)acetamide]: the inhibition at 62.5 µM was found to be 52.9 ± 8.86%, the inhibition at 125 µM was found to be 60.5 ± 6.16% and the inhibition at 250 µM worked out at 65 ± 8.25%.

As for `O=C(Cn1cc(-c2ccc(Br)cc2)nn1)Nc1nc2ccccc2[nH]1` [6j, N-(1H-Benzo[d]imidazol-2-yl)-2-(4-(4-bromophenyl)-1H-1,2,3-triazol-1-yl)acetamide], the inhibition at 62.5 µM came to 45.7 ± 5.44%, the inhibition at 125 µM was 46.2 ± 8.52% and the inhibition at 250 µM is 50.7 ± 10.9%.

With `Cc1ccc(-c2cn(CC(=O)Nc3nc4ccccc4[nH]3)nn2)cc1` [6k, N-(1H-Benzo[d]imidazol-2-yl)-2-(4-(p-tolyl)-1H-1,2,3-triazol-1-yl)acetamide], the inhibition at 62.5 µM was found to be 36.8 ± 6.63%, the inhibition at 125 µM worked out at 32.3 ± 22.2% and the inhibition at 250 µM worked out at 35.9 ± 13.8%.

In the case of `CC(C)(C)c1ccc(-c2cn(CC(=O)Nc3nc4ccccc4[nH]3)nn2)cc1` [6l, N-(1H-Benzo[d]imidazol-2-yl)-2-(4-(4-(tert-butyl)phenyl)-1H-1,2,3-triazol-1-yl)acetamide], the inhibition at 250 µM stood at 35.2 ± 8.78%.

`O=C(Cn1cc(-c2ccc(O)cc2)nn1)Nc1nc2ccccc2[nH]1` [6m, N-(1H-Benzo[d]imidazol-2-yl)-2-(4-(4-hydroxyphenyl)-1H-1,2,3-triazol-1-yl)acetamide]: the inhibition at 62.5 µM turned out to be 34.4 ± 4.97%, the inhibition at 125 µM was 45.7 ± 6.21% and the inhibition at 250 µM amounted to 58.4 ± 7.75%.
